Measurements: ChEMBL document CHEMBL5724801, “EUbOPEN Chemogenomics Library - Multiplex” (2024)
Several values for one entry are separate records, joined by “and”; a condition that tells them apart may be missing. Identical values can stand only once.

Test system: U2OS
Assay: Multiplex assay against U2OS
Assay type: toxicity, cell-based
Conditions: human
Procedure, shortened: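 Hoechst33342, BioTracker Green Microtubule Cytoskeleton Dye, MitoTracker Red and Annexin V Alexa Fluor 680 were added to live cells at seeding, and imaging on a CQ1 microscope at 37°C and 5% CO2 followed compound addition. Gating by CellPathfinder machine learning separated cells into Hoechst high-intensity objects or normal cells, then normal cells into healthy, pyknosed or fragmented nuclei, then pyknosed cells into mitotic or apoptotic. Per cents of healthy-nucleus cells are reported for the tubulin, mitochondrial-mass and membrane-permeability phenotypes.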

[1] = 12 h, 1 µM, compound concentration 1 uM
[2] = 12 h, 10 µM, compound concentration 10 uM
[3] = 24 h, 1 µM, compound concentration 1 uM
[4] = 24 h, 10 µM, compound concentration 10 uM
[5] = 48 h, 1 µM, compound concentration 1 uM
[6] = 48 h, 10 µM, compound concentration 10 uM

Structure (SMILES): CC(C)(C)c1ccc(S(=O)(=O)Nc2ccc(Cl)cc2C(=O)c2cc[n+]([O-])cc2)cc1 [VERCIRNON]
- Population Apoptotic (%) [1]: 77% and 100%
- Population Fragmented Nuclei (%) [1]: 28% and 15%
- Population Healthy Nuclei (%) [1]: 61% and 79%
- Population Hoechst High Intensity Objects (%) [1]: 1% and 0%
- Population Membrane Permeable-Phenotype (%) [1]: 8%
- Population Mitochondria Different-Phenotype (%) [1]: 5% and 4%
- Population Mitotic Cells (%) [1]: 22% and 0%
- Population Normal (%) [1]: 98% and 99%
- Population Pyknosed Nuclei (%) [1]: 10% and 5%
- Population Tubulin-Different-Phenotype (%) [1]: 4% and 3%
- Total Cell Count [1]: 307 and 156
- Population Apoptotic (%) [2]: 77% and 50%
- Population Fragmented Nuclei (%) [2]: 24% and 21%
- Population Healthy Nuclei (%) [2]: 68% and 77%
- Population Hoechst High Intensity Objects (%) [2]: 1% and 0%
- Population Mitochondria Different-Phenotype (%) [2]: 2%
- Population Mitotic Cells (%) [2]: 22% and 50%
- Population Normal (%) [2]: 98% and 99%
- Population Pyknosed Nuclei (%) [2]: 6% and 1%
- Total Cell Count [2]: 266 and 123
- Population Apoptotic (%) [3]: 89% and 92%
- Population Fragmented Nuclei (%) [3]: 25% and 18%
- Population Healthy Nuclei (%) [3]: 67% and 74%
- Population Hoechst High Intensity Objects (%) [3]: 1% and 0%
- Population Membrane Permeable-Phenotype (%) [3]: 8% and 2%
- Population Mitochondria Different-Phenotype (%) [3]: 5% and 4%
- Population Mitotic Cells (%) [3]: 10% and 7%
- Population Normal (%) [3]: 98% and 99%
- Population Pyknosed Nuclei (%) [3]: 7%
- Population Tubulin-Different-Phenotype (%) [3]: 4% and 2%
- Total Cell Count [3]: 357 and 183
- Population Apoptotic (%) [4]: 76% and 71%
- Population Fragmented Nuclei (%) [4]: 21% and 22%
- Population Healthy Nuclei (%) [4]: 72%
- Population Hoechst High Intensity Objects (%) [4]: 2% and 1%
- Population Mitochondria Different-Phenotype (%) [4]: 1%
- Population Mitotic Cells (%) [4]: 23% and 28%
- Population Normal (%) [4]: 97% and 98%
- Population Pyknosed Nuclei (%) [4]: 5% and 4%
- Total Cell Count [4]: 297 and 160
- Population Apoptotic (%) [5]: 82% and 84%
- Population Fragmented Nuclei (%) [5]: 19% and 15%
- Population Healthy Nuclei (%) [5]: 73% and 75%
- Population Hoechst High Intensity Objects (%) [5]: 3% and 4%
- Population Membrane Permeable-Phenotype (%) [5]: 5% and 7%
- Population Mitochondria Different-Phenotype (%) [5]: 3% and 2%
- Population Mitotic Cells (%) [5]: 17% and 15%
- Population Normal (%) [5]: 96% and 95%
- Population Pyknosed Nuclei (%) [5]: 6% and 9%
- Population Tubulin-Different-Phenotype (%) [5]: 4% and 2%
- Total Cell Count [5]: 515 and 296
- Population Apoptotic (%) [6]: 79% and 77%
- Population Fragmented Nuclei (%) [6]: 18% and 26%
- Population Healthy Nuclei (%) [6]: 75% and 65%
- Population Hoechst High Intensity Objects (%) [6]: 1% and 2%
- Population Membrane Permeable-Phenotype (%) [6]: 2% and 8%
- Population Mitochondria Different-Phenotype (%) [6]: 1% and 5%
- Population Mitotic Cells (%) [6]: 20% and 22%
- Population Normal (%) [6]: 98% and 97%
- Population Pyknosed Nuclei (%) [6]: 5% and 8%
- Population Tubulin-Different-Phenotype (%) [6]: 1% and 11%
- Total Cell Count [6]: 414 and 215

Structure (SMILES): O=C(O)Cc1ccccc1Nc1c(Cl)cccc1Cl [DICLOFENAC]
- Population Apoptotic (%) [1]: 90% and 84%
- Population Fragmented Nuclei (%) [1]: 15% and 13%
- Population Healthy Nuclei (%) [1]: 78% and 76%
- Population Hoechst High Intensity Objects (%) [1]: 5% and 0%
- Population Membrane Permeable-Phenotype (%) [1]: 4% and 5%
- Population Mitochondria Different-Phenotype (%) [1]: 4% and 2%
- Population Mitotic Cells (%) [1]: 10% and 15%
- Population Normal (%) [1]: 94% and 99%
- Population Pyknosed Nuclei (%) [1]: 6% and 10%
- Population Tubulin-Different-Phenotype (%) [1]: 4% and 2%
- Total Cell Count [1]: 164
- Population Apoptotic (%) [2]: 75% and 72%
- Population Fragmented Nuclei (%) [2]: 20% and 14%
- Population Healthy Nuclei (%) [2]: 68% and 76%
- Population Hoechst High Intensity Objects (%) [2]: 2% and 3%
- Population Membrane Permeable-Phenotype (%) [2]: 8%
- Population Mitochondria Different-Phenotype (%) [2]: 4% and 3%
- Population Mitotic Cells (%) [2]: 25% and 27%
- Population Normal (%) [2]: 97% and 96%
- Population Pyknosed Nuclei (%) [2]: 11% and 9%
- Population Tubulin-Different-Phenotype (%) [2]: 4% and 8%
- Total Cell Count [2]: 258
- Population Apoptotic (%) [3]: 92% and 87%
- Population Fragmented Nuclei (%) [3]: 15% and 19%
- Population Healthy Nuclei (%) [3]: 76% and 70%
- Population Hoechst High Intensity Objects (%) [3]: 4% and 3%
- Population Membrane Permeable-Phenotype (%) [3]: 2% and 5%
- Population Mitochondria Different-Phenotype (%) [3]: 2%
- Population Mitotic Cells (%) [3]: 7% and 12%
- Population Normal (%) [3]: 95% and 96%
- Population Pyknosed Nuclei (%) [3]: 7% and 10%
- Population Tubulin-Different-Phenotype (%) [3]: 2%
- Total Cell Count [3]: 191 and 165
- Population Apoptotic (%) [4]: 72% and 81%
- Population Fragmented Nuclei (%) [4]: 17% and 15%
- Population Healthy Nuclei (%) [4]: 72% and 77%
- Population Hoechst High Intensity Objects (%) [4]: 0% and 1%
- Population Membrane Permeable-Phenotype (%) [4]: 3% and 5%
- Population Mitochondria Different-Phenotype (%) [4]: 1% and 2%
- Population Mitotic Cells (%) [4]: 27% and 18%
- Population Normal (%) [4]: 99% and 98%
- Population Pyknosed Nuclei (%) [4]: 10% and 7%
- Population Tubulin-Different-Phenotype (%) [4]: 2% and 4%
- Total Cell Count [4]: 311 and 153
- Population Apoptotic (%) [5]: 100% and 83%
- Population Fragmented Nuclei (%) [5]: 17% and 15%
- Population Healthy Nuclei (%) [5]: 71% and 70%
- Population Hoechst High Intensity Objects (%) [5]: 4% and 3%
- Population Membrane Permeable-Phenotype (%) [5]: 4%
- Population Mitochondria Different-Phenotype (%) [5]: 2% and 4%
- Population Mitotic Cells (%) [5]: 0% and 16%
- Population Normal (%) [5]: 95% and 96%
- Population Pyknosed Nuclei (%) [5]: 10% and 14%
- Population Tubulin-Different-Phenotype (%) [5]: 2% and 4%
- Total Cell Count [5]: 271 and 216
- Population Apoptotic (%) [6]: 86% and 100%
- Population Fragmented Nuclei (%) [6]: 16% and 12%
- Population Healthy Nuclei (%) [6]: 73% and 75%
- Population Hoechst High Intensity Objects (%) [6]: 2% and 1%
- Population Membrane Permeable-Phenotype (%) [6]: 6%
- Population Mitochondria Different-Phenotype (%) [6]: 1%
- Population Mitotic Cells (%) [6]: 13% and 0%
- Population Normal (%) [6]: 97% and 98%
- Population Pyknosed Nuclei (%) [6]: 10% and 11%
- Population Tubulin-Different-Phenotype (%) [6]: 2% and 6%
- Total Cell Count [6]: 436 and 220

Structure (SMILES): S=c1[nH]nc(-c2cccs2)n1-c1ccccc1
- Population Apoptotic (%) [1]: 50% and 31.82%
- Population Fragmented Nuclei (%) [1]: 2.88% and 1.49%
- Population Healthy Nuclei (%) [1]: 87.7% and 82.09%
- Population Hoechst High Intensity Objects (%) [1]: 0%
- Population Membrane Permeable-Phenotype (%) [1]: 0% and 3.64%
- Population Mitochondria Different-Phenotype (%) [1]: 0.3% and 2.73%
- Population Mitotic Cells (%) [1]: 50% and 68.18%
- Population Normal (%) [1]: 100%
- Population Pyknosed Nuclei (%) [1]: 9.42% and 16.42%
- Population Tubulin-Different-Phenotype (%) [1]: 0.3% and 0%
- Total Cell Count [1]: 382 and 134
- Population Apoptotic (%) [2]: 41.82% and 31.25%
- Population Fragmented Nuclei (%) [2]: 1.86% and 4.61%
- Population Healthy Nuclei (%) [2]: 83.55% and 84.87%
- Population Hoechst High Intensity Objects (%) [2]: 0%
- Population Membrane Permeable-Phenotype (%) [2]: 0.32% and 5.43%
- Population Mitochondria Different-Phenotype (%) [2]: 0.32% and 5.43%
- Population Mitotic Cells (%) [2]: 58.18% and 68.75%
- Population Normal (%) [2]: 100%
- Population Pyknosed Nuclei (%) [2]: 14.59% and 10.53%
- Population Tubulin-Different-Phenotype (%) [2]: 0.63% and 0%
- Total Cell Count [2]: 377 and 152
- Population Apoptotic (%) [3]: 38.78% and 38.46%
- Population Fragmented Nuclei (%) [3]: 1.97% and 1.6%
- Population Healthy Nuclei (%) [3]: 88.36% and 84.57%
- Population Hoechst High Intensity Objects (%) [3]: 0.2% and 0%
- Population Membrane Permeable-Phenotype (%) [3]: 0.22% and 3.14%
- Population Mitochondria Different-Phenotype (%) [3]: 0.22% and 3.14%
- Population Mitotic Cells (%) [3]: 61.22% and 61.54%
- Population Normal (%) [3]: 99.8% and 100%
- Population Pyknosed Nuclei (%) [3]: 9.66% and 13.83%
- Population Tubulin-Different-Phenotype (%) [3]: 0.89% and 0%
- Total Cell Count [3]: 508 and 188
- Population Apoptotic (%) [4]: 38.46% and 40%
- Population Fragmented Nuclei (%) [4]: 2.57% and 1.6%
- Population Healthy Nuclei (%) [4]: 87.15% and 87.77%
- Population Hoechst High Intensity Objects (%) [4]: 0%
- Population Membrane Permeable-Phenotype (%) [4]: 0.91% and 5.45%
- Population Mitochondria Different-Phenotype (%) [4]: 0.23% and 3.03%
- Population Mitotic Cells (%) [4]: 61.54% and 60%
- Population Normal (%) [4]: 100%
- Population Pyknosed Nuclei (%) [4]: 10.28% and 10.64%
- Population Tubulin-Different-Phenotype (%) [4]: 0.91% and 1.21%
- Total Cell Count [4]: 506 and 188
- Population Apoptotic (%) [5]: 48.15% and 60%
- Population Fragmented Nuclei (%) [5]: 1.9% and 2.52%
- Population Healthy Nuclei (%) [5]: 90.4% and 84.91%
- Population Hoechst High Intensity Objects (%) [5]: 0.09% and 0%
- Population Membrane Permeable-Phenotype (%) [5]: 0.84% and 0.74%
- Population Mitochondria Different-Phenotype (%) [5]: 0% and 3.7%
- Population Mitotic Cells (%) [5]: 51.85% and 40%
- Population Normal (%) [5]: 99.91% and 100%
- Population Pyknosed Nuclei (%) [5]: 7.7% and 12.58%
- Population Tubulin-Different-Phenotype (%) [5]: 0.63% and 0%
- Population Apoptotic (%) [6]: 25.3% and 58.62%
- Population Fragmented Nuclei (%) [6]: 3.4% and 3.18%
- Population Healthy Nuclei (%) [6]: 88.05% and 87.58%
- Population Hoechst High Intensity Objects (%) [6]: 0%
- Population Membrane Permeable-Phenotype (%) [6]: 1.29% and 2.18%
- Population Mitochondria Different-Phenotype (%) [6]: 0.12% and 3.27%
- Population Mitotic Cells (%) [6]: 74.7% and 41.38%
- Population Normal (%) [6]: 100%
- Population Pyknosed Nuclei (%) [6]: 8.55% and 9.24%
- Population Tubulin-Different-Phenotype (%) [6]: 0.94% and 0%
